This is an account of results in paper PMC5773287 (ACS nano, 2017).

A word on the IC50: it is the concentration that gives 50% inhibition.

Data set [1] relates to GL261 mouse glioma cell line. Description: Cytotoxicity assay against the mouse glioma cell line GL261.
The format of data set [2] is physicochemical. Conditions: for hydrogel formation: 30 mM in 1× DPBS solution, overnight ageing, vial inversion; for self-assembled morphology (cryo-TEM): 1× DPBS, aged over 24 h at room temperature, PemFE 4 mM, C12FE 10 mM. In short, it runs like this:
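Self-assembled nanostructures imaged by cryo-TEM after aging over 24 h at room temperature. For gelation, lyophilized test peptide powder was dissolved in 1× DPBS at a final 30 mM and sonicated 2 min to aid dissolution. Samples were aged overnight, and gel formation was recorded by photographing inverted vials.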

Data set [3] in a line: Cytotoxicity assay against the mouse glioma cell line GL261.

Numbered stars: 1 amine (or outer) side, 2 acyl side, 3 side chain; on linkers, the order of the positions; unused ones are H or OH. Peptide text beside a SMILES is read from it. * marks the point of attachment. X1 = Nc1nc2[nH]cc(CCc3ccc(C(=O)*)cc3)c2c(=O)[nH]1; γGlu = O=C(O)[C@H](CCC(=O)[*:2])N[*:1]

In the case of `Nc1nc2[nH]cc(CCc3ccc(C(=O)N[C@@H](CCC(=O)O)C(=O)O)cc3)c2c(=O)[nH]1` [Pem, Pemetrexed, reference compound], the IC50 in data set [1] (Mus musculus, GL261, read-out: IC50 (cytotoxicity)) came out at 130 nM.

For the molecule `Nc1nc2[nH]cc(CCc3ccc(C(=O)N[C@@H](CCC(=O)N[C@@H](Cc4ccccc4)C(=O)N[C@@H](Cc4ccccc4)C(=O)N[C@@H](CCC(=O)O)C(=O)N[C@@H](CCC(=O)O)C(=O)O)C(=O)O)cc3)c2c(=O)[nH]1` [PemFE] ({X1-γGlu}-FFEE-OH), in data set [2], the hydrogel formation entry is recorded as “formation of self-supporting hydrogels” and the “self-assembled morphology (cryo-TEM)” value was “filamentous nanostructures”. This molecule had an IC50 in data set [3] of 2290 nM.

Consider FFEE [C12FE], for which, in data set [2], the hydrogel formation result is reported as “formation of self-supporting hydrogels” and the “self-assembled morphology (cryo-TEM)” value was “filamentous nanostructures”. Further, the cell toxicity result in data set [1] (GL261 cells, concentrations up to 100 μM) is recorded as “did not show any significant cell toxicity”.
